Results from ChEMBL document CHEMBL4715781, “Exploration of bivalent ligands targeting putative mu opioid receptor and chemokine receptor CCR5 dimerization” (Bioorg Med Chem, 2016).
Activity calls are given as the source filed them. The calls are words filed in the database; no cut-off is given here.

Assays:
[1] = molecular target: T1, C-C chemokine receptor type 5 (Homo sapiens, UniProt P51681); experiment: Antagonist activity at CCR5 receptor in human MOLT4 cells transfected with Gqi5 assessed as inhibition of RANTES-induced calcium mobilization incubated for 15 mins prior to RANTES addition and measured for 120 secs by Fluo-4AM dye based fluorescence analysis; type: functional, cell-based, MOLT-4
Outline: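 CCR5-MOLT-4 cells transfected with Gqi5, assayed 48 h later at 25,000 cells/well. Fluo-4 AM/probenecid loading for 45 min, then ligands for 15 min. IC50 from non-linear regression of peak heights. Three repeats.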
Target sequence in this assay (P51681 whole entry): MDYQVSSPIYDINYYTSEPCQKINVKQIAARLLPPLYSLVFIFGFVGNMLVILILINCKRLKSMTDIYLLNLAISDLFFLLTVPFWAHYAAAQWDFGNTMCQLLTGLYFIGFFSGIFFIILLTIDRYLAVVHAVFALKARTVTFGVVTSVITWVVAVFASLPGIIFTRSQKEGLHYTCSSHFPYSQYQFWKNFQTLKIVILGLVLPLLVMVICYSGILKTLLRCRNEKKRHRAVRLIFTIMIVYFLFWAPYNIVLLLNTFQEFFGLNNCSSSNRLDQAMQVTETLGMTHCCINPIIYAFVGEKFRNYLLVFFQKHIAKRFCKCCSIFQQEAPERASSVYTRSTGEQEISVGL

[2] = molecular target: C-C chemokine receptor type 5 (Macaca mulatta, UniProt P61813); experiment: Displacement of [125I]MIP-1alpha from CCR5 receptor in rhesus monkey membrane incubated for 120 mins by liquid scintillation counting analysis; type: cell membranes, Cell membrane
[3] = molecular target: T1, C-C chemokine receptor type 5; experiment: Agonist activity at CCR5 receptor in human MOLT4 cells transfected with Gqi5 assessed as calcium mobilization incubated for 15 mins by Fluo-4AM dye based fluorescence analysis; type: functional, cell-based; details: MOLT-4
Outline: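 CCR5-MOLT-4 cells transfected with Gqi5, tested 48 h post-transfection at 25,000 cells/well in 50:1 HBSS:HEPES buffer. Fluo-4 AM with probenecid loaded for 45 min, then varying ligand concentrations added for 15 min. Fluorescence at 494/516 nm read for 120 s, with buffer alone added at 16 s in place of RANTES. Peak height taken as agonism read-out.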
Target sequence in this assay (P51681 whole entry, looked up): as the sequence (P51681 whole entry) above

Mu-type opioid receptor [4] = molecular target: Mu-type opioid receptor (Mus musculus, UniProt P42866); experiment: Displacement of [3H]NLX from mouse MOR expressed in CHO cell membrane incubated for 90 mins by liquid scintillation spectrophotometry; type: cell membranes
Sequence of Mu-type opioid receptor (Mus musculus, UniProt P42866) (P42866 whole entry): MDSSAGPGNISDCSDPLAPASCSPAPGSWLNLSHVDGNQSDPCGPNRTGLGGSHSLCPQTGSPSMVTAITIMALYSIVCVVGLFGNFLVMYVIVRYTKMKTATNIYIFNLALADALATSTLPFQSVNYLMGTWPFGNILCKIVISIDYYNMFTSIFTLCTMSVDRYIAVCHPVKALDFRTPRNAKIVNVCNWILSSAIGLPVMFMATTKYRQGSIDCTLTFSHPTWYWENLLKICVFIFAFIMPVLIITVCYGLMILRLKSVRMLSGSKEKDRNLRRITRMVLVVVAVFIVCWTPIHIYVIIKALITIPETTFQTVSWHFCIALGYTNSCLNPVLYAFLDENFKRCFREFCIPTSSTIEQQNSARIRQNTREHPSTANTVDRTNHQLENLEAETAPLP
Outline: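 mMOR-CHO membranes incubated 90 min at 30 °C with 2 nM [3H]naloxone and varying unlabeled ligand. Bound ligand collected by rapid GF-B filtration with 3 ice-cold Tris washes and counted by scintillation (45% efficiency). Competitor IC50 used to derive Ki. At least three independent experiments.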

Mu-type opioid receptor [5] = molecular target: Mu-type opioid receptor (Homo sapiens, UniProt P35372); experiment: Antagonist activity at human MOR transfected in CHO cells co-transfected with Gqi5 assessed as inhibition of DAMGO-induced calcium mobilization incubated for 15 mins prior to DAMGO addition and measured for 90 secs by Fluo-4AM dye based fluorescence analysis; type: functional, cell-based
Sequence of Mu-type opioid receptor (Homo sapiens, UniProt P35372) (P35372 whole entry): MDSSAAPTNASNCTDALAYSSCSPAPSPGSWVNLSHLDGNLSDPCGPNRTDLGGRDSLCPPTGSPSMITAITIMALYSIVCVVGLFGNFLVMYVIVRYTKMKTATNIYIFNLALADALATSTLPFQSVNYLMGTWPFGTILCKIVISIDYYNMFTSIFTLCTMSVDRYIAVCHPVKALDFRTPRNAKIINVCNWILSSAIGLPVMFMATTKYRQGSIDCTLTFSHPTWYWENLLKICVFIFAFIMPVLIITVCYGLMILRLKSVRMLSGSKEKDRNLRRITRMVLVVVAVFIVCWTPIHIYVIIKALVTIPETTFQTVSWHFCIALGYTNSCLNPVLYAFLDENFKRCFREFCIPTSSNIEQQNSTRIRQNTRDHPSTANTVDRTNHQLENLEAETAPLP
Outline: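 Gqi5-transfected hMOR-CHO cells plated at 20,000/well and used 48 h after transfection. Loaded 30 min with Fluo-4 AM/probenecid in HBSS:HEPES, then ligands added for 15 min. IC50 from non-linear regression of peak heights. Three repeats.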

[6] = test system: Human immunodeficiency virus 1; experiment: Antiviral activity against HIV-1 BAL infected in human astrocytes assessed as reduction in p24 production at 10 to 1000 nM treated for 1 hr prior to viral infection and measured after 5 days by ELISA; type: functional, organism-based; details: Astrocyte, dose 10-1000 nM, time 5.0 day
Outline: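 Primary human astrocytes plated at 1 × 10^5 cells/mL and stimulated 48 h with IL-2 (100 ng/mL) and PHA (5 µg/mL). Polybrene for 30 min, then compound at 10, 100, 1000 nM for 1 h before infection with HIV-1 BaL (p24 1000 pg/mL). p24 ELISA on supernatants and lysates at day 5.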

[7] = test system: Human immunodeficiency virus 1; experiment: Antiviral activity against HIV-1 BAL infected in human macrophages assessed as reduction in p24 production at 1 uM treated for 1 hr prior to viral infection and measured after 5 days by ELISA; type: functional, organism-based; details: Macrophage, time 5.0 day
Outline: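 Macrophages derived from PBMCs with M-CSF (100 ng/mL) for 6 days, plated at 1 × 10^5 cells/mL and stimulated 48 h with IL-2/PHA. Polybrene for 30 min, compound (10–1000 nM) for 1 h before HIV-1 BaL (p24 1000 pg/mL). p24 in supernatant and lysate measured by ELISA 5 days post-infection. ANOVA with Dunnett's test.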

[8] = test system: Human immunodeficiency virus 1; experiment: Antiviral activity against HIV-1 BAL infected in human PBMC assessed as reduction in p24 production at 10 to 1000 nM treated for 1 hr prior to viral infection and measured after 5 days by ELISA; type: functional, organism-based; details: dose 10-1000 nM, time 5.0 day
Outline: (§1)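 Ficoll-isolated human PBMCs plated at 1 × 10^5 cells/mL and stimulated 48 h with IL-2 (100 ng/mL) and PHA (5 µg/mL). Then polybrene (2 µg/mL) for 30 min, compound at 10, 100 or 1000 nM for 1 h, and infection with R5-tropic HIV-1 BaL (p24 1000 pg/mL). Supernatant and RIPA lysate p24 measured by ELISA at day 5. Dunnett's test against infection alone.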

[9] = test system: Human immunodeficiency virus 1; experiment: Antiviral activity against HIV-1 SF162 infected in human astrocytes assessed as reduction in viral invasion by measuring decrease in Tat protein expression at 100 nM co-treated with morphine prior to viral infection and measured after 18 hrs by luciferase based assay; type: functional, organism-based; details: Astrocyte
Outline: (§2)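 Primary human astrocytes in 24-well plates transfected with pBlue3'LTR-luc. […] Uninfected cells served as negative control. After about 18–20 h, cells were PBS-rinsed and lysed, and Tat-driven luciferase was measured.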

[10] = test system: Human immunodeficiency virus 1; experiment: Antiviral activity against HIV-1 SF162 infected in human astrocytes assessed as reduction in viral invasion by measuring decrease in Tat protein expression at 100 nM treated prior to viral infection and measured after 18 hrs by luciferase based assay; type: functional, organism-based; details: Astrocyte; outline: as §2
CHO [11] = experiment: Binding affinity to CCR5-hMOR heterodimer in CHO cells co-expressing CD4 and luciferase reporter assessed as inhibition of CD4-gp120 complex interaction with receptor dimer by measuring inhibition of cell-cell fusion process at 3000 nM measured after co-incubation of CHO cells with HEK293 cells …; type: cell-based; details: time 18.0 hrs
CHO [12] = experiment: as above; type: cell-based; details: time 18.0 hrs; remark: listed apart in the source
[13] = test system: Human immunodeficiency virus 1; experiment: Antiviral activity against HIV-1 SF162 infected in human astrocytes assessed as reduction in viral invasion by measuring decrease in Tat protein expression at 100 nM treated prior to viral infection and measured after 18 hrs by luciferase based assay relative to maraviroc in presence of morphine; type: functional, Astrocyte
Outline: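 Primary human astrocytes carried the transfected pBlue3'LTR-luc reporter. […] Uninfected cells served as negative control. Lysates were taken about 18–20 h later after PBS rinses, and Tat expression was quantified by luciferase luminescence.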

[14] = test system: Human immunodeficiency virus 1; experiment: Antiviral activity against HIV-1 SF162 infected in human astrocytes assessed as reduction in viral invasion by measuring decrease in Tat protein expression at 100 nM treated prior to viral infection and measured after 18 hrs by luciferase based assay relative to maraviroc; type: functional, Astrocyte
Outline: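 Primary human astrocytes in 24-well plates were transfected with the LTR-luciferase reporter pBlue3'LTR-luc. […] Uninfected cells served as negative control. After about 18–20 h, cells were PBS-rinsed and lysed, and luciferase activity was read as Tat expression.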

[15] = test system: Human immunodeficiency virus 1; experiment: Antiviral activity against HIV-1 BAL infected in human PBMC assessed as reduction in p24 production at 1 uM treated for 1 hr prior to viral infection and measured after 5 days by ELISA; type: functional, organism-based; details: time 5.0 day; outline: as §1
CHO [16] = experiment: Antagonist activity at CCR5 receptor in CHO cells co-expressing hMOR, CD4 and luciferase reporter assessed as inhibition of CD4-gp120 complex interaction with receptor dimer by measuring inhibition of cell-cell fusion process at 100 nM measured after co-incubation of CHO cells with HEK293 cells …; type: cell-based; details: Cricetulus griseus, filed as antagonist, time 18.0 hrs
[17] = test system: Human immunodeficiency virus 1; experiment: Antiviral activity against HIV-1 BAL infected in human PBMC assessed as reduction in p24 production at 500 nM treated for 1 hr prior to viral infection and measured after 5 days by ELISA; type: functional, organism-based; details: time 5.0 day
Outline: (§3)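 PBMCs were Ficoll-isolated from leukopak blood and grown in RPMI-1640 with 10% FBS; macrophages came from PBMCs given M-CSF 100 ng/mL for 6 days. Cells at 1 × 10^5/mL were stimulated with IL-2 (100 ng/mL) and PHA (5 µg/mL) for 48 h, then polybrene (2 µg/mL) for 30 min. Compound was added 1 h before R5 HIV-1 BaL (p24 1000 pg/mL). Supernatant and RIPA-lysate p24 were measured by ELISA at day 5.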

CHO [18] = experiment: Antagonist activity at CCR5 receptor in CHO cells co-expressing hMOR, CD4 and luciferase reporter assessed as inhibition of CD4-gp120 complex interaction with receptor dimer by measuring inhibition of cell-cell fusion process at 100 nM measured after co-incubation of CHO cells with HEK293 cells …; type: cell-based; details: Cricetulus griseus, filed as antagonist, time 18.0 hrs; remark: listed apart in the source
[19] = test system: Human immunodeficiency virus 1; experiment: Antiviral activity against HIV-1 BAL infected in human macrophages assessed as reduction in p24 production at 500 nM treated for 1 hr prior to viral infection and measured after 5 days by ELISA; type: functional, organism-based; details: Macrophage, time 5.0 day; outline: as §3

CNC(=O)COCC(=O)NCCCCCCCNC(=O)COCC(=O)Nc1ccc([C@H](CCN2[C@@H]3CC[C@H]2C[C@@H](n2c(C)nnc2C(C)C)C3)NC(=O)C2CCC(F)(F)CC2)cc1
IC50 [1]: 622 nM
Ki [2]: 151 nM
Activity [3]: inactive

CNC(=O)COCC(=O)NCCCCCNC(=O)COCC(=O)Nc1ccc([C@H](CCN2[C@@H]3CC[C@H]2C[C@@H](n2c(C)nnc2C(C)C)C3)NC(=O)C2CCC(F)(F)CC2)cc1
IC50 [1]: 948 nM
Activity [3]: inactive

Cc1nnc(C(C)C)n1[C@H]1C[C@H]2CC[C@@H](C1)N2CC[C@H](NC(=O)C1CCC(F)(F)CC1)c1cccc(NC(=O)COCC(=O)NCCCCCCCNC(=O)COCC(=O)N[C@@H]2CC[C@@]3(O)[C@H]4Cc5ccc(O)c6c5[C@@]3(CCN4CC3CC3)[C@H]2O6)c1
IC50 [1]: 1340 nM
Ki (Mu-type opioid receptor [4]): 10 nM
IC50 (Mu-type opioid receptor [5]): 17.1 nM
Activity [3]: inactive

CNC(=O)COCC(=O)NCCCCCNC(=O)COCC(=O)N[C@@H]1CC[C@@]2(O)[C@H]3Cc4ccc(O)c5c4[C@@]2(CCN3CC2CC2)[C@H]1O5
Ki (Mu-type opioid receptor [4]): 0.78 nM
IC50 (Mu-type opioid receptor [5]): 92.1 nM

CNC(=O)COCC(=O)NCCCCCCCCCNC(=O)COCC(=O)N[C@@H]1CC[C@@]2(O)[C@H]3Cc4ccc(O)c5c4[C@@]2(CCN3CC2CC2)[C@H]1O5
Ki (Mu-type opioid receptor [4]): 1.11 nM
IC50 (Mu-type opioid receptor [5]): 41.4 nM

Cc1nnc(C(C)C)n1[C@H]1C[C@H]2CC[C@@H](C1)N2CC[C@H](NC(=O)C1CCC(F)(F)CC1)c1ccc(NC(=O)COCC(=O)NCCCCCNC(=O)COCC(=O)N[C@@H]2CC[C@@]3(O)[C@H]4Cc5ccc(O)c6c5[C@@]3(CCN4CC3CC3)[C@H]2O6)cc1
IC50 [1]: 2410 nM
Activity [6]: Active
Ki (Mu-type opioid receptor [4]): 3.8 nM
Activity [7]: inactive
Activity [8]: inactive
IC50 (Mu-type opioid receptor [5]): 21.8 nM
Activity [3]: inactive

Cc1nnc(C(C)C)n1[C@H]1C[C@H]2CC[C@@H](C1)N2CC[C@H](NC(=O)C1CCC(F)(F)CC1)c1ccc(NC(=O)COCC(=O)NCCCCCCCNC(=O)COCC(=O)N[C@@H]2CC[C@@]3(O)[C@H]4Cc5ccc(O)c6c5[C@@]3(CCN4CC3CC3)[C@H]2O6)cc1
IC50 [1]: 126 nM
Activity [6]: Active
Activity [9]: Active
Ki (Mu-type opioid receptor [4]): 3.24 nM
Activity [10]: Active
Activity (CHO [11]): Active
Activity (CHO [12]): Active
Activity [7]: Active
Ki [2]: 239 nM
fold change (FC) [13]: 7
Activity [8]: Active
fold change (FC) [14]: 3.3
IC50 (Mu-type opioid receptor [5]): 40 nM
Activity [3]: inactive

Cc1nnc(C(C)C)n1[C@H]1C[C@H]2CC[C@@H](C1)N2CC[C@H](NC(=O)C1CCC(F)(F)CC1)c1ccc(NC(=O)COCC(=O)NCCCCCCCCCNC(=O)COCC(=O)N[C@@H]2CC[C@@]3(O)[C@H]4Cc5ccc(O)c6c5[C@@]3(CCN4CC3CC3)[C@H]2O6)cc1
IC50 [1]: 543 nM
Activity [6]: Active
Ki (Mu-type opioid receptor [4]): 6.49 nM
Activity [7]: Active
IC50 (Mu-type opioid receptor [5]): 21.9 nM
Activity [3]: inactive
Activity [15]: Active

Cc1nnc(C(C)C)n1[C@H]1C[C@H]2CC[C@@H](C1)N2CC[C@H](NC(=O)C1CCC(F)(F)CC1)c1ccccc1
Activity (CHO [16]): Active
Activity [9]: inactive
Activity [10]: Active
Activity [17]: Active
Activity (CHO [18]): Active
Activity [19]: Active

CNC(=O)COCC(=O)NCCCCCCCCCNC(=O)COCC(=O)Nc1ccc([C@H](CCN2[C@@H]3CC[C@H]2C[C@@H](n2c(C)nnc2C(C)C)C3)NC(=O)C2CCC(F)(F)CC2)cc1
IC50 [1]: 392 nM
Activity [3]: inactive

CNC(=O)COCC(=O)NCCCCCCCNC(=O)COCC(=O)N[C@@H]1CC[C@@]2(O)[C@H]3Cc4ccc(O)c5c4[C@@]2(CCN3CC2CC2)[C@H]1O5
Ki (Mu-type opioid receptor [4]): 9.2 nM

CNC(=O)COCC(=O)NCCCCCCCNC(=O)COCC(=O)Nc1cccc([C@H](CCN2[C@@H]3CC[C@H]2C[C@@H](n2c(C)nnc2C(C)C)C3)NC(=O)C2CCC(F)(F)CC2)c1
IC50 [1]: 129 nM
Activity [3]: inactive
